The values that follow come from ChEMBL document CHEMBL1123345, “2-Alkyl-substituted 1,1-bis(4-acetoxyphenyl)-2-phenylethenes. Estrogen receptor affinity, estrogenic and antiestrogenic properties, and mammary tumor inhibiting activity” (1986).

Experiment [1] has as its target T1, Estrogen receptor (Mus musculus) (UniProt O08537+P19785). Description: Estrogenic effect in uterotrophic assay in immature mice at 1 ug dose. The experiment is classed as functional. The method, boiled down: (§1)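 Immature female NMRI mice (10–12 g, 20 days old, 10 per group) injected sc daily for 3 days with compound in olive oil (0.1 mL/mouse), dose per animal per day. Uteri removed 24 h after last dose, Bouin-fixed, dried, weighed. Effect = uterus dry weight (mg)/body weight (g) × 100. Activity = (E_T − E_V)/(E_S − E_V) × 100, with estrone 0.4 μg standard as 100%.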

The target of experiment [2] is T1, Estrogen receptor (Mus musculus). Description: Estrogenic effect in uterotrophic assay in immature mice at 100 ug dose. The experiment is classed as functional. In a few lines:
as §1

For experiment [3] the target is unchanged. The experiment is described as follows: Estrogenic effect in uterotrophic assay in immature mice at 25 ug dose. In kind it is functional. The method, boiled down: as §1
For experiment [4] the target is unchanged. The experiment is described as follows: Estrogenic effect in uterotrophic assay in immature mice at 5 ug dose. In kind it is functional. In a few lines: as §1
Experiment [5] shares this target. The experiment is described as follows: Anti-estrogenic effect in uterotrophic assay in immature mice at 1.0 ug dose. In kind it is functional. In a few lines: (§2)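 Immature female NMRI mice (10–12 g, 20 days old, 10 per group) given test compound sc daily for 3 days in olive oil (0.1 mL/mouse), dose per animal per day, with estrone stimulating uterine growth. Uteri removed 24 h after last injection, Bouin-fixed, dried and weighed. Read-out is % inhibition of estrone-stimulated uterine growth.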

Experiment [6] shares this target. Description: In vivo inhibition of uterine growth in hormone-dependent MXT mammary tumor bearing mice. The experiment is classed as functional, organism-based. The method, boiled down: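 MXT tumor-bearing BDF1 mice dosed sc 3 times weekly for 6 weeks in olive oil at doses equimolar to 3 × 8 mg/kg per week. Uterotrophic effect measured at end of therapy. T/C % = treated/solvent-control uterotrophic effect × 100, mean of 10 animals. U test (Wilcoxon, Mann, Whitney), α ≤ 0.05.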

A further experiment has as its system Mus musculus. Description: In vivo inhibition of hormone-dependent MXT mammary tumor in mice. In kind it is functional. The method, boiled down: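 BDF1 mice bearing transplanted hormone-dependent MXT mammary tumor (line 3.2). From day 1 after transplantation, compounds given sc 3 times weekly in olive oil (0.1 mL/mouse) for 6 weeks, at doses equimolar to 3 × 8 mg/kg per week. Tumors excised, washed in 0.9% NaCl, blotted, weighed. T/C % = treated/solvent-control tumor weight × 100, mean of 10 animals. Mann–Whitney–Wilcoxon U test, α ≤ 0.05.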

Experiment [7] concerns the target T1, Estrogen receptor (Mus musculus). The experiment is described as follows: Anti-estrogenic effect in uterotrophic assay in immature mice at 5 ug dose. In kind it is functional. In a few lines: as §2
For experiment [8] the target is unchanged. The experiment is described as follows: Anti-estrogenic effect in uterotrophic assay in immature mice at 25 ug dose. In kind it is functional. The method, boiled down:
as §2

T1 sequence (O08537 whole entry, looked up): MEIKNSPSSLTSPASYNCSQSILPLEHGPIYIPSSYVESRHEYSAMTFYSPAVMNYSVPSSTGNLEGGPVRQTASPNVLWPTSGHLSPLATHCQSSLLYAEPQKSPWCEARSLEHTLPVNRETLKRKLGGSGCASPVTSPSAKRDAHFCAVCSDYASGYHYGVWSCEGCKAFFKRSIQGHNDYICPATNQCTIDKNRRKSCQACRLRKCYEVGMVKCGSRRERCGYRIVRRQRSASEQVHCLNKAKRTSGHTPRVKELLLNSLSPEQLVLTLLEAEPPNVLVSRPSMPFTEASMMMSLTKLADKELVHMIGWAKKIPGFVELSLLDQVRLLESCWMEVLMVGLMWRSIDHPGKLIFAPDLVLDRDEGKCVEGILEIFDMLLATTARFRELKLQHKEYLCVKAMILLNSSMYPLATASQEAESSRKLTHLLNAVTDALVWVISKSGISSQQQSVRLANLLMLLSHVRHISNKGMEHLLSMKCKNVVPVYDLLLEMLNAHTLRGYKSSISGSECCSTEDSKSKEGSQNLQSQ
T1 sequence (P19785 whole entry, looked up): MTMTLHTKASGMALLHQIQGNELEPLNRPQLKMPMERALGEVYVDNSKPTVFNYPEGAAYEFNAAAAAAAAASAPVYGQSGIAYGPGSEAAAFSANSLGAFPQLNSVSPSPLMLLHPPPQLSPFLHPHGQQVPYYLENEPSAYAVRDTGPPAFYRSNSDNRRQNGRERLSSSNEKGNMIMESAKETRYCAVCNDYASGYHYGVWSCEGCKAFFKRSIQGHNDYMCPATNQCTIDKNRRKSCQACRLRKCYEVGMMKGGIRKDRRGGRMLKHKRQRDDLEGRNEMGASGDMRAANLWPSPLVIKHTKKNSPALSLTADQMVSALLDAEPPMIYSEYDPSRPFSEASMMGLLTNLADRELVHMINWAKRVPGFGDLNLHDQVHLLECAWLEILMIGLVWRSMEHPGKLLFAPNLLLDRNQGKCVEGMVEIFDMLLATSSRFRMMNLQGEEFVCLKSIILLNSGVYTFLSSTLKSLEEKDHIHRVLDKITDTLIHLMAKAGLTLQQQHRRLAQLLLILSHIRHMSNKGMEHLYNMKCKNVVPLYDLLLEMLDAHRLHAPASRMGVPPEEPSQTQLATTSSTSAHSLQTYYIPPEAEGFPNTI

What is called inhibition is the share of the control response that was lost under treatment. High values mean strong suppression, low ones little suppression. For orientation: T/C means the result in the treated group divided by that in the control group, in per cent. On to `CC(=O)Oc1ccc(C(=C(CC(F)(F)F)c2ccccc2)c2ccc(OC(C)=O)cc2)cc1`, for which the Activity came to 62 in [1], 86 in experiment [2], 108 in [3] and 140 in experiment [4]. In experiment [5], the inhibition turned out to be 0%. Besides, the T/C in experiment [6] amounted to 128%; in the experiment on Mus musculus, 43.1%.

For the molecule `CCC(c1ccccc1)C(c1ccc(OC(C)=O)cc1)c1ccc(OC(C)=O)cc1` (stereo not drawn), the Activity in [1] worked out at 17; in experiment [2] it was 83; in [3] it was 79; in experiment [4], 42. Also, the inhibition in experiment [5] came out at 27%; in experiment [7] it was 0%. Moreover, the T/C in [6] came out at 73.7%; in the experiment with Mus musculus, 69.1%.

On to `CC(=O)Oc1ccc(C(=C(c2ccccc2)C(C)C)c2ccc(OC(C)=O)cc2)cc1`, for which the Activity in experiment [1] is 60; in experiment [2], 117; in experiment [3], 100; in experiment [4], 87. Further, the inhibition in experiment [5] and in experiment [7] was 0% throughout. The T/C is 128% in experiment [6] and 0.2% with Mus musculus.

`CCCC(=C(c1ccc(OC(C)=O)cc1)c1ccc(OC(C)=O)cc1)c1ccccc1`: the Activity in [1] was determined as 31; in experiment [2], 114; in experiment [3], 90; in [4], 42. The inhibition in experiment [5] worked out at 19%; in experiment [7], 0%. For the same molecule, the T/C in [6] was 93.3%; in the experiment on Mus musculus it was 61.1%.

With `CCC(=C(c1ccc(OC(C)=O)cc1)c1ccc(OC(C)=O)cc1)c1ccccc1`, the Activity in [1] amounted to 37; in experiment [2], 107; in experiment [3], 98; in experiment [4], 72. The inhibition in experiment [5] and in experiment [7] was 0% each time. Moreover, the T/C in [6] worked out at 124%; in the experiment on Mus musculus it was 0.4%.

`CCC1(c2ccccc2)OC1(c1ccc(OC(C)=O)cc1)c1ccc(OC(C)=O)cc1` (stereo not drawn): the Activity in [1] amounted to 2; in experiment [2] it was 60; in experiment [3], 33; in experiment [4], 2. The inhibition in experiment [5] is 23%; in [8], 0%; in [7], 5%. Further, the T/C in experiment [6] amounted to 77.9%; in the experiment on Mus musculus, 78.9%.

In the experiment on Mus musculus, `CC/C(=C(\c1ccccc1)c1ccc(OCCN(C)C)cc1)c1ccccc1` [TAMOXIFEN] registered a T/C of 9.8%.

For `CC(=O)Oc1ccc(C(=C(C)c2ccccc2)c2ccc(OC(C)=O)cc2)cc1`, the Activity in experiment [1] stood at 125; in experiment [2] it was 78; in experiment [3] it was 83; in experiment [4], 108. Moreover, the T/C came out at 120% in [6] and 0.3% in the experiment on Mus musculus.

For `CC(=O)Oc1ccc(C(=Cc2ccccc2)c2ccc(OC(C)=O)cc2)cc1`, the Activity in experiment [1] came out at 11; in experiment [2], 116; in experiment [3], 99; in experiment [4] it was 13. The inhibition stood at 26% in experiment [5] and 0% in experiment [7]. For the same molecule, the values for the T/C (in experiment [6]; with Mus musculus) were 54.8% and 64.3%, respectively.
